In ChEMBL document CHEMBL4219233, “Discovery and evaluation of nNav1.5 sodium channel blockers with potent cell invasion inhibitory activity in breast cancer cells” (Bioorg Med Chem, 2018):

Tests used:
[1] = target: T1, Sodium channel protein type 5 subunit alpha (Homo sapiens, UniProt Q14524); test: Inhibition of neonatal Nav1.5 in human MDA-MB-231 cells assessed as reduction in inward sodium peak current at 10 uM at -100 mV holding potential after 5 to 10 mins by whole cell patch clamp method relative to control; format: cell-based; conditions: MDA-MB-231, human
Summary of the method: (§1)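 Whole-cell voltage clamp is used, with capacitance and series resistance compensated 60% and P/2 leak subtraction. Cells are perifused with PSS (mM: NaCl 140, KCl 4, MgCl2 1, CaCl2 2, NaH2PO4 0.33, glucose 11.1, HEPES 10; pH 7.4), with or without compound (final 0.2% DMSO), for 5–10 min. Peak INa is evoked by 30 ms steps from −100 to −5 mV. Percent block is taken from peak current. The concentration-response over 0.1–100 μM is Hill-fitted.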
Target sequence in this assay (Q14524 whole entry, the tested form may be a part): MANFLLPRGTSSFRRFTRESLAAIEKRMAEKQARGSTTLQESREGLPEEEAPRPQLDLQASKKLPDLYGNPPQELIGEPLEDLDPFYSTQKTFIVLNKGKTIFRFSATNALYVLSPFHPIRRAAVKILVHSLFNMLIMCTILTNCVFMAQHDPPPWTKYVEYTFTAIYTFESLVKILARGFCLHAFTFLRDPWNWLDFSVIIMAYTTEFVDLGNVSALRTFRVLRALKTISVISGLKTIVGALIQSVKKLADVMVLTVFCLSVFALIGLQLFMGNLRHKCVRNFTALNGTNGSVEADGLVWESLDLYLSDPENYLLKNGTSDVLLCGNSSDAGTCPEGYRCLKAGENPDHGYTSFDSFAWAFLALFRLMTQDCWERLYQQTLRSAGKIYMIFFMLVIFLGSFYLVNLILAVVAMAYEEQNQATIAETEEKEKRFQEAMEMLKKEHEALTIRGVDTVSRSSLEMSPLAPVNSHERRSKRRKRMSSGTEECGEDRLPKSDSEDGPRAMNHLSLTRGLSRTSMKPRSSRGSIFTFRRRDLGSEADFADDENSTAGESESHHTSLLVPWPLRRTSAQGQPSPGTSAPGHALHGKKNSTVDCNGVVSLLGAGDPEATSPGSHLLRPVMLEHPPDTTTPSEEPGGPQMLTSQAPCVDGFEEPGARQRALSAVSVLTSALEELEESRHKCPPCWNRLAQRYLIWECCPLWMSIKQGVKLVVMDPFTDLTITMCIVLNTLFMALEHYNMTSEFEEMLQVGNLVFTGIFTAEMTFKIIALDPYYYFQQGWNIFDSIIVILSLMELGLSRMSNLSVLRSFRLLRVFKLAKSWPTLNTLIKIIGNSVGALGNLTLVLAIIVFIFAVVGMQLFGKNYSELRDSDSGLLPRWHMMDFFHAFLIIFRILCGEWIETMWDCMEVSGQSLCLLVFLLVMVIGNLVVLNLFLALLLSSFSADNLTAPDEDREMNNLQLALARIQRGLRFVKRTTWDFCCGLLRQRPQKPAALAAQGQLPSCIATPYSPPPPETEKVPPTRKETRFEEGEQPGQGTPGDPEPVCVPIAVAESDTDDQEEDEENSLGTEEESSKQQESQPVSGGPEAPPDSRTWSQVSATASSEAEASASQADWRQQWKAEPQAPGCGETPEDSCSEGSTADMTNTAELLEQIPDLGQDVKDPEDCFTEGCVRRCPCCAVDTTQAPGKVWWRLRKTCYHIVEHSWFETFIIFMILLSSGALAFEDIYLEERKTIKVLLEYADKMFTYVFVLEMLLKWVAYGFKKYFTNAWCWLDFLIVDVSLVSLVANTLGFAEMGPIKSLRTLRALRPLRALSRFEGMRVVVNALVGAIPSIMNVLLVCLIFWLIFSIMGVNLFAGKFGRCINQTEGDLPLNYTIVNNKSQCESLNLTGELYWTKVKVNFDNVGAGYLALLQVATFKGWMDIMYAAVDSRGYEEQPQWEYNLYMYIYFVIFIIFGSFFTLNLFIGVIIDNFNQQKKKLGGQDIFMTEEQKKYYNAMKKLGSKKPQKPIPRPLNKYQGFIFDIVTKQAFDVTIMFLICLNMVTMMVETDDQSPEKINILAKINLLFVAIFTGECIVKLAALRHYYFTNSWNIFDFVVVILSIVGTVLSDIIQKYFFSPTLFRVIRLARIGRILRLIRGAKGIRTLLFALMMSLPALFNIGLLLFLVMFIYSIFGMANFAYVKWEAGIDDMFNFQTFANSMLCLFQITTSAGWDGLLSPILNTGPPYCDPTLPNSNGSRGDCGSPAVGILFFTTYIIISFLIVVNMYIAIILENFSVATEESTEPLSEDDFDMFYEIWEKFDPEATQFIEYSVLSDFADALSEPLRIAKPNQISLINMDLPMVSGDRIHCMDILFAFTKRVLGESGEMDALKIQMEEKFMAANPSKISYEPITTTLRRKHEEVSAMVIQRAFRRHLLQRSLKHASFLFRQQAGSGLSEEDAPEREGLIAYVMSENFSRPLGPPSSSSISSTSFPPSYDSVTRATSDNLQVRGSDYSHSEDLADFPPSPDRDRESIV

[2] = Cytotoxicity against human MDA-MB-231 cells assessed as reduction in cell viability after 24 hrs by MTS assay; format: cell-based
Summary of the method: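 Cells are seeded at 10^4/well in 5% FBS/DMEM and grown 24 h at 37 °C, 5% CO2. They are then exposed 24 h to 1, 5, 10 or […] μM compound or vehicle (0.25% DMSO in PBS), with 5 wells per concentration. MTS is added for 30 min and absorbance read at 490 nm. The maximum non-toxic concentration is judged against vehicle, mean of five repeats.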

MDA-MB-231 [3] = conditions: Homo sapiens, 30 uM
[4] = target: T1, Sodium channel protein type 5 subunit alpha; test: Inhibition of neonatal Nav1.5 in human MDA-MB-231 cells assessed as reduction in inward sodium peak current at -100 mV holding potential after 5 to 10 mins by whole cell patch clamp method; format: cell-based; summary of the method: as §1
Target sequence in this assay (Q14524 whole entry, looked up, the tested form may be a part): as the sequence (Q14524 whole entry, the tested form may be a part) above

MDA-MB-231 [5] = test: Anti-invasive activity against human MDA-MB-231 cells at 0.1 uM after 24 hrs by Hema staining based microscopic method relative to control; format: functional; conditions: MDA-MB-231, 24 h
Summary of the method: (§2)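 Matrigel-coated transwell invasion chambers are hydrated 2 h at 37 °C, with 5% FBS/DMEM above and 10% FBS/DMEM below as chemoattractant. 4 × 10^4 cells go in the upper chamber. Compound or vehicle (0.2% DMSO in PBS) is added to both chambers. After 24 h at 37 °C, 5% CO2, invaded cells are fixed, Hema-stained and counted in five membrane regions. Counts are normalized to solvent control, mean ± SD.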

MDA-MB-231 [6] = test: Anti-invasive activity against human MDA-MB-231 cells at 1 uM after 24 hrs by Hema staining based microscopic method relative to control; format: functional; conditions: MDA-MB-231, 24 h; summary of the method: as §2
[7] = target: T1, Sodium channel protein type 5 subunit alpha; test: Irreversible inhibition of neonatal Nav1.5 in human MDA-MB-231 cells assessed as reduction in sodium peak current elecited for membrane depolarization from -100 mV to -5 mV at -100 mV holding potential treated for 5 to 10 mins followed by compound washout by whole cell patch clamp method relative to control; format: cell-based
Summary of the method: (§3)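 Whole-cell voltage clamp on MDA-MB-231 cells grown in 5% FBS DMEM, with 60% capacitance and series-resistance compensation and P/2 leak subtraction. Cells were perifused with PSS (mM: NaCl 140, KCl 4, MgCl2 1, CaCl2 2, NaH2PO4 0.33, glucose 11.1, HEPES 10; pH 7.4) with 0.2% DMSO, and compound was applied 5–10 min (final 0.1–100 μM). Peak INa was evoked by 30 ms steps from −100 to −5 mV. Percent block was taken against control, followed by wash-out.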
Target sequence in this assay (Q14524 whole entry, the tested form may be a part): as above

[8] = target: T1, Sodium channel protein type 5 subunit alpha; test: Inhibition of neonatal Nav1.5 in human MDA-MB-231 cells assessed as reduction in inward sodium peak current by measuring half activation potential at 10 uM at -100 mV holding potential after 5 to 10 mins by whole cell patch clamp method (reference value: -33 +/- 1.2 mV); format: cell-based; conditions: mda-mb-231, 10 µM
Target sequence in this assay (Q14524 whole entry, the tested form may be a part): as above

[9] = target: T1, Sodium channel protein type 5 subunit alpha; test: Inhibition of neonatal Nav1.5 in human MDA-MB-231 cells assessed as reduction in inward sodium peak current at 100 uM at -100 mV holding potential after 5 to 10 mins by whole cell patch clamp method relative to control; format: cell-based; conditions: MDA-MB-231, human; summary of the method: as §3
Target sequence in this assay (Q14524 whole entry, the tested form may be a part): as above

[10] = target: T1, Sodium channel protein type 5 subunit alpha; test: Inhibition of neonatal Nav1.5 in human MDA-MB-231 cells assessed as reduction in inward sodium peak current by measuring half inactivation potential at 10 uM at -100 mV holding potential after 5 to 10 mins by whole cell patch clamp method (reference value: -71.6 +/- 0.4 mV); format: cell-based; conditions: mda-mb-231, 10 µM
Target sequence in this assay (Q14524 whole entry, the tested form may be a part): as above

[11] = target: T1, Sodium channel protein type 5 subunit alpha; test: Inhibition of neonatal Nav1.5 in human MDA-MB-231 cells assessed as reduction in inward sodium peak current at 1 uM at -100 mV holding potential after 5 to 10 mins by whole cell patch clamp method relative to control; format: cell-based; conditions: MDA-MB-231, human; summary of the method: as §3
Target sequence in this assay (Q14524 whole entry, the tested form may be a part): as above

[12] = target: T1, Sodium channel protein type 5 subunit alpha; test: Reversible inhibition of neonatal Nav1.5 in human MDA-MB-231 cells assessed as reduction in sodium peak current elecited for membrane depolarization from -100 mV to -5 mV by measuring remaining current amplitude at 0.1 to 100 uM at -100 mV holding potential treated for 5 to 10 mins followed by compound washout by whole cell patch clamp method relative to control
[13] = target: T1, Sodium channel protein type 5 subunit alpha; test: Inhibition of neonatal Nav1.5 in human MDA-MB-231 cells assessed as reduction in inward sodium peak current by measuring half inactivation potential at 10 uM at -100 mV holding potential after 5 to 10 mins by whole cell patch clamp method (reference value: -66 +/- 2.5 mV); format: cell-based; conditions: mda-mb-231, 10 µM
[14] = target: T1, Sodium channel protein type 5 subunit alpha; test: Inhibition of neonatal Nav1.5 in human MDA-MB-231 cells assessed as reduction in inward sodium peak current by measuring half activation potential at 10 uM at -100 mV holding potential after 5 to 10 mins by whole cell patch clamp method (reference value: -30.7 +/- 0.9 mV); format: cell-based; conditions: mda-mb-231, 10 µM

Compound | inhibition at 10 µM [1] | MNTC at 24 h [2] | IC50 [4] | inhibition at 0.1 µM (MDA-MB-231 [5]) | inhibition at 1 µM (MDA-MB-231 [6]) | inhibition at 100 µM [9] | inhibition at 1 µM [11] | also measured
Fc1ccc(C(CCCNCCCc2ccccc2)c2ccc(F)cc2)cc1 | 30% | 10 µM | – | – | – | – | – | –
NC1=N[C@H](O)[C@H]2[C@H]3O[C@]4(O)O[C@@H]([C@@H](O)[C@@]2(N1)[C@@H]4O)[C@]3(O)CO [TETRODOTOXIN] | – | 30 µM | – | – | – | – | – | inhibition (MDA-MB-231 [3]): 31.5%
Fc1ccc(C(CCCNCCc2ccccc2)c2ccc(F)cc2)cc1 | 30% | 10 µM | – | – | – | – | – | –
Fc1ccc(C(CCCNCCCN2CCCCC2)c2ccc(F)cc2)cc1 | 50% | 5 µM | 4.8 µM | 20% | 30.3% | > 95% | 34.9% | inhibition (INH) [7]: Dose-dependent effect; V1/2 [8]: -34.9 mV; V1/2 [10]: -88.6 mV
Fc1ccc(CCCCNCCCN2CCCCC2)cc1 | 60% | > 25 µM | 5.9 µM | 20% | 28% | > 95% | 25% | Activity [12]: 17.4%; V1/2 [13]: -77.5 mV; V1/2 [14]: -36.8 mV
CC(C)(C)CCCCNCCCN1CCCCC1 | 30% | 10 µM | – | – | – | – | – | –
